Structures are written as SMILES. Converted amounts (≈) assume the structure as drawn.

Data set [1] has as its system Staphylococcus aureus. In words: Antibacterial activity against Staphylococcus aureus USA300 assessed as reduction in bacterial growth by CLSI based broth microdilution method. The format is functional. On the technique in general: Broth dilution looks for growth in wells or tubes with falling amounts of substance.
The subject of another data set is Streptococcus pyogenes. The data set can be described thus: Antibacterial activity against Streptococcus pyogenes LSI-1235 assessed as reduction in bacterial growth by CLSI based broth microdilution method. The format is functional.
The test system of a further data set is Enterococcus faecium. In words: Antibacterial activity against Vancomycin-resistant Enterococcus faecium LSI-3340 assessed as reduction in bacterial growth by CLSI based broth microdilution method. The format is functional.
The subject of data set [2] is Staphylococcus aureus. In words: Antibacterial activity against Fluoroquinolone-resistant Staphylococcus aureus assessed as reduction in bacterial growth by CLSI based broth microdilution method. The format is functional.
Data set [3] can be described thus: Inhibition of Staphylococcus aureus topoisomerase IV using kDNA as substrate incubated for 30 mins by gel electrophoresis analysis. The note with it: read-out: IC50.
For data set [4], the system named is Staphylococcus aureus. In words: Antibacterial activity against Staphylococcus aureus 3527 assessed as reduction in bacterial growth by CLSI based broth microdilution method. The format is functional. The gist of the method: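 Host is a multidrug-resistant MRSA clinical isolate (formerly 1095), the parent of an isogenic D83N gyrase mutant. MIC was read by CLSI broth microdilution and reported in µg/mL.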

In data set [5] the test system is Staphylococcus aureus. The data set can be described thus: Antibacterial activity against Staphylococcus aureus harboring DNA gyrase D83N mutant assessed as reduction in bacterial growth by CLSI based broth microdilution method. The format is functional. The method, boiled down:
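MIC against an isogenic NBTI-resistant daughter strain carrying a D83N substitution in DNA gyrase, originally selected under NBTI pressure from multidrug-resistant MRSA isolate 3527. CLSI broth microdilution was used, with values in µg/mL.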

The target of data set [6] is T1, Nav1.5 (late current) (Homo sapiens, UniProt Q14524). The data set can be described thus: Inhibition of recombinant human Nav1.5 late expressed in human HEK293 cells late at 3 uM in presence of ATXII by automated Qpatch clamp assay relative to control. The note with it: HEK293 cells expressing recombinant human Nav1.5. The format is ADME, cell-based. The gist of the method: (§1)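 Part of an eight-assay CiPA panel run on a QPatch HT automated patch clamp at 3, 30 and 100 µM, in duplicate. The test compound came from a 30 mM DMSO stock. Data were filtered for seal quality, seal drop and current amplitude, and reported as mean percent inhibition.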
T1 sequence (Q14524 whole entry): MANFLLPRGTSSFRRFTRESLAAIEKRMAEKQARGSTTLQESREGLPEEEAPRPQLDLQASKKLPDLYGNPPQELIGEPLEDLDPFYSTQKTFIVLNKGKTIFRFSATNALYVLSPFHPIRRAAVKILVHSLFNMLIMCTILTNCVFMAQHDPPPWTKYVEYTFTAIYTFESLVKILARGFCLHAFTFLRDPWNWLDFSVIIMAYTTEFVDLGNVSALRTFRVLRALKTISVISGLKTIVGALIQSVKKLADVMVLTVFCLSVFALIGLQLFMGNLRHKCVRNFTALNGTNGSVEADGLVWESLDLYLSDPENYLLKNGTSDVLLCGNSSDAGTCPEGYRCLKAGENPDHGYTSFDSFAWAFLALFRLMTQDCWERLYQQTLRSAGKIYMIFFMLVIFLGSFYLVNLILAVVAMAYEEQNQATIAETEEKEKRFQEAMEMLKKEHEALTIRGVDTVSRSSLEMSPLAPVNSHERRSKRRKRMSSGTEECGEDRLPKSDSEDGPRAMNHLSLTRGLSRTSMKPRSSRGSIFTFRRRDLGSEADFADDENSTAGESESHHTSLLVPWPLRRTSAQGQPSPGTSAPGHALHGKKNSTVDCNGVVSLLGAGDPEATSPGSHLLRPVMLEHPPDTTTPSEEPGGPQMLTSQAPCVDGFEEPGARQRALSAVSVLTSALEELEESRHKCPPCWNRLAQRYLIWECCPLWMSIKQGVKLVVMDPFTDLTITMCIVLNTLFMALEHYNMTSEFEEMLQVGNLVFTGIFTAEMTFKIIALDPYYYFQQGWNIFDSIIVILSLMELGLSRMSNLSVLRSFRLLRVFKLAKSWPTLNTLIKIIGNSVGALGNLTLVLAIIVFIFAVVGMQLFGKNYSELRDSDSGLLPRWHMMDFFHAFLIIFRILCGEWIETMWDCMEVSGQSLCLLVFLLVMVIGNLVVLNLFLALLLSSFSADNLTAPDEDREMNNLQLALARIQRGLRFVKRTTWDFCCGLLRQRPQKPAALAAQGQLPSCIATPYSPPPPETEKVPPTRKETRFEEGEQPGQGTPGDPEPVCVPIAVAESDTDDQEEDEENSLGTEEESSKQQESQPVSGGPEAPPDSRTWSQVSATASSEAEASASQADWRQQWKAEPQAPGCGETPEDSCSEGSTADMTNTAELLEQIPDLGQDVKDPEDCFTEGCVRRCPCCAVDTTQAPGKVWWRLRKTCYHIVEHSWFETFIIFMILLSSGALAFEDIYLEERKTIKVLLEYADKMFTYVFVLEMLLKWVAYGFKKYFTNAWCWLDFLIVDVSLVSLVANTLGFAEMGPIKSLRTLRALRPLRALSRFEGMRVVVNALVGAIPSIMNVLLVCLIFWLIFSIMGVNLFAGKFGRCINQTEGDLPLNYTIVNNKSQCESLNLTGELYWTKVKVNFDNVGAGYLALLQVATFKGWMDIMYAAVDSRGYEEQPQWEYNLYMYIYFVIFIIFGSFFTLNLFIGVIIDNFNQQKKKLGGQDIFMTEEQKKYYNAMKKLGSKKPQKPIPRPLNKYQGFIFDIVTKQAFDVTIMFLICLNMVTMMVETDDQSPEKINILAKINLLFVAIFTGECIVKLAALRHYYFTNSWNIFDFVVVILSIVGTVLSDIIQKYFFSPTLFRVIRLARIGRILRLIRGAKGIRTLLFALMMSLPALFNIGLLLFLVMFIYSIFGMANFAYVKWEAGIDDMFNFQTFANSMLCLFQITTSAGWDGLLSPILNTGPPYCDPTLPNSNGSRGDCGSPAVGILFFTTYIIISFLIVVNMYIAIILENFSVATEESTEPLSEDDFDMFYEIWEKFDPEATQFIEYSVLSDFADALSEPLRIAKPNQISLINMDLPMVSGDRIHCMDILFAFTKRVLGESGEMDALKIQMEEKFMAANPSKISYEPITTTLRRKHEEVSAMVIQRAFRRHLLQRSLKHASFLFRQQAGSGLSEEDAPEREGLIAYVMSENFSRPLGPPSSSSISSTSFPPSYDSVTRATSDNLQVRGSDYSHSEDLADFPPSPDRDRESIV
(Patch clamp records ionic current or voltage across a cell membrane.)

Data set [7] deals with T1, Nav1.5 (late current). In words: Inhibition of recombinant human Nav1.5 late expressed in human HEK293 cells at 30 uM in presence of ATXII by automated Qpatch clamp assay relative to control. The note with it: HEK293 cells expressing recombinant human Nav1.5. The format is ADME, cell-based. The gist of the method: as §1
Data set [8] deals with T2, Sodium channel protein type 5 subunit alpha (Homo sapiens, UniProt Q14524). The data set can be described thus: Activation of recombinant human Nav1.5 late expressed in human HEK293 cells assessed as activation of late current at 3 uM by automated Qpatch clamp assay relative to control. The format is ADME, cell-based. The settings on record: hek293, 3 µM. The gist of the method: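 Part of an eight-assay CiPA panel run in duplicate on an automated QPatch HT patch-clamp system at 3, 30 and 100 µM. Test compound came from a 30 mM DMSO stock. Records were filtered for seal quality, seal drop and current amplitude, and mean percent values are reported.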
T2 sequence (Q14524 whole entry): as above

In data set [9] the target is T2, Sodium channel protein type 5 subunit alpha. In words: Activation of recombinant human Nav1.5 late expressed in human HEK293 cells assessed as activation of late current at 100 uM by automated Qpatch clamp assay relative to control. The format is ADME, cell-based. The settings on record: hek293, 100 µM. The gist of the method: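 Part of an eight-assay CiPA cardiac ion channel panel run in duplicate on a QPatch HT automated patch-clamp system. Compound was prepared as a 30 mM DMSO stock and tested at 3, 30 and 100 µM. Recordings were filtered for seal quality, seal drop and current amplitude, and results are reported as mean percent values.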

Data set [10] has as its target Sodium-dependent noradrenaline transporter (Homo sapiens) (UniProt P23975). In words: Inhibition of recombinant human full length Norepinephrine transporter expressed in dog MDCK cells at 100 uM in presence of [125I]-RTI-55 incubated for 180 mins by scintillation counting method relative to control. The format is cell-based. The note with it: CHO-K1. The gist of the method: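 Off-target screen against a panel of 44 receptors, enzymes and transporters, run in duplicate at a single 100 µM concentration. Results are given as % inhibition. No concentration-response follow-up was done.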

Data set [11] is described as follows: Cytotoxicity against human HepaRG assessed as reduction in cell viability at 100 uM incubated for 24 hrs by Cell-Titer Glo assay. The settings on record: HepaRG cells, read-out: INH. The format is cell-based. The gist of the method: (§2)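 ATP-based viability read-out in HepaRG cells over a five-point concentration series (0.01, 0.1, 1, 10, 100 µM). Results are given as % cytotoxicity at each concentration.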

Data set [12] is described as follows: Cytotoxicity against human HepaRG assessed as reduction in cell viability at 10 uM incubated for 24 hrs by Cell-Titer Glo assay. The note with it: HepaRG cells, read-out: INH. The format is cell-based. The gist of the method:
as §2

Data set [13] is described as follows: Cytotoxicity against human HepaRG assessed as reduction in cell viability at 1 uM incubated for 24 hrs by Cell-Titer Glo assay. The settings on record: HepaRG cells, read-out: INH. The format is cell-based. The method, boiled down: as §2
The nature of data set [14]: Cytotoxicity against human HepaRG assessed as reduction in cell viability at 0.1 uM incubated for 24 hrs by Cell-Titer Glo assay. The note with it: HepaRG cells, read-out: INH. The format is cell-based. The method, boiled down:
as §2

Data set [15] is described as follows: Cytotoxicity against human HepaRG assessed as reduction in cell viability at 0.01 uM incubated for 24 hrs by Cell-Titer Glo assay. The format is cell-based. The settings on record: HepaRG cells, read-out: INH. The gist of the method: as §2
A short description of data set [16]: Aqueous solubility of compound at 100 uM incubated for 90 mins by LC-MS/MS analysis. The format is physicochemical. The note with it: buffer. The gist of the method:
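Kinetic solubility measured in buffered aqueous solution at pH 7.4.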

Data set [17] can be described thus: Permeability across basolateral to apical side in human Caco2 cells at 10 uM by LC-MS/MS analysis. The format is ADME, cell-based. The note with it: Caco-2, read-out: permeability. (In general: Passage across Caco-2 layers is used to estimate intestinal permeability.)
In another data set the target is CYP1A2 (Homo sapiens, UniProt P05177). The data set can be described thus: Inhibition of human liver microsome CYP1A2 at 10 uM in presence of NADPH incubated for 10 to 30 mins by LC-MS-MS analysis. The format is ADME. The note with it: human liver microsomes, time 10-30 min.
CYP1A2, sequence (P05177 whole entry): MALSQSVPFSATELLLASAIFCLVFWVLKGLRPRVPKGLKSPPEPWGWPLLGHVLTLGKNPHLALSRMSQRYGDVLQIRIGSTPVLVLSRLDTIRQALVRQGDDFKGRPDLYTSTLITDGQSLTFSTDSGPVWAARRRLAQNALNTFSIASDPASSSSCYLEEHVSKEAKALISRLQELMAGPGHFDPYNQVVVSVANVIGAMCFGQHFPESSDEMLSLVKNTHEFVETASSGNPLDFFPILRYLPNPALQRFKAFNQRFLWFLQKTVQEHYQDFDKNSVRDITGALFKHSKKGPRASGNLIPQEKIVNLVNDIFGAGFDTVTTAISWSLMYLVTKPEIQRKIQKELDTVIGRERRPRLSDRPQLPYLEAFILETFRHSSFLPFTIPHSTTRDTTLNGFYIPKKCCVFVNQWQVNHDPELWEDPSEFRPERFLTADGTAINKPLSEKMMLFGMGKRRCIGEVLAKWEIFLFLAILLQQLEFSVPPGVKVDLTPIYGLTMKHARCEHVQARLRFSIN
A further data set concerns the target CYP2B6 (Homo sapiens, UniProt P20813). In words: Inhibition of human liver microsome CYP2B6 at 10 uM in presence of NADPH incubated for 10 to 30 mins by LC-MS-MS analysis. The format is ADME. The settings on record: human liver microsomes, time 10-30 min.
The next data set has as its target CYP2C9 (Homo sapiens, UniProt P11712). In words: Inhibition of human liver microsome CYP2C9 at 10 uM in presence of NADPH incubated for 10 to 30 mins by LC-MS-MS analysis. The format is ADME. The note with it: human liver microsomes, time 10-30 min.
The target in the next data set is Cytochrome P450 3A4 (Homo sapiens, UniProt P08684). The data set can be described thus: Inhibition of human liver microsome CYP3A4 in presence of NADPH incubated for 10 to 30 mins by LC-MS-MS analysis. The format is ADME, microsomes.
Cytochrome P450 3A4, sequence (P08684 whole entry): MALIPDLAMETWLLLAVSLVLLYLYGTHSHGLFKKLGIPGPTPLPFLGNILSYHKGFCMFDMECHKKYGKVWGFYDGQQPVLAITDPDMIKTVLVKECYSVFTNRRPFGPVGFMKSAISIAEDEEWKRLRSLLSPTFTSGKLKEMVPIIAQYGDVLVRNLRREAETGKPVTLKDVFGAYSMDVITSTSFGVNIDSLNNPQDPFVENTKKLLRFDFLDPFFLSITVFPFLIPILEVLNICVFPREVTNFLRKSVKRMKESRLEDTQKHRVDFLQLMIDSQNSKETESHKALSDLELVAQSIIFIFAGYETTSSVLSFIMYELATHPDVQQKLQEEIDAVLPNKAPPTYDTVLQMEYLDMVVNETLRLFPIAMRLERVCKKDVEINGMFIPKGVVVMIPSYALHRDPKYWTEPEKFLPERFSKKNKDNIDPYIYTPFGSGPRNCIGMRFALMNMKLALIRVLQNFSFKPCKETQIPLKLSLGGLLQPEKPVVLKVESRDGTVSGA
The target of a further data set is CYP3A4 (Homo sapiens, UniProt P08684). In words: Inhibition of human liver microsome CYP3A4 at 10 uM in presence of NADPH incubated for 10 to 30 mins by LC-MS-MS analysis; values are per cent of control. The note with it: human liver microsomes.
CYP3A4, sequence (P08684 whole entry): as above

For the compound `COc1ccc2ncc(F)c(CC[C@@]3(O)CO[C@@H]4[C@@H](NCc5cc6c(cn5)OCCO6)CO[C@@H]43)c2n1`, the MIC is 2 µg/mL (≈ 4.01 µM) in the data set with Staphylococcus aureus [1]; at most 0.12 µg/mL in the data set on Streptococcus pyogenes; 0.25 µg/mL (≈ 0.501 µM) in the data set on Enterococcus faecium; 2 µg/mL (≈ 4.01 µM) with Staphylococcus aureus [4]; 2 µg/mL (≈ 4.01 µM) with Staphylococcus aureus [5]. Besides, the MIC90 with Staphylococcus aureus [2] came to 2 µg/mL (≈ 4.01 µM). The IC50 in data set [3] was 7.4 µM; at Cytochrome P450 3A4 it was over 10 µM. Besides, on Nav1.5 (late current) [6], the inhibition at 3 µM was 4.3%. In addition, the inhibition at 30 µM on Nav1.5 (late current) [7] was 19.1%. The Activity in data set [8] is listed as 3.4%; in data set [9], 17%. The inhibition in data set [10] was 68%. In data set [11], the cytotoxicity at 24 h, 100 µM amounted to 14%. In data set [12], the cytotoxicity at 24 h, 10 µM stood at 8%. Further, in data set [13], the cytotoxicity at 24 h, 1 µM is 9%. Moreover, in data set [14], the cytotoxicity at 24 h, 0.1 µM is 4%. Besides, the cytotoxicity at 24 h, 0.01 µM in data set [15] was found to be 6%. This compound showed a solubility at […], 100 µM in data set [16] of 76.2 µM (≈ 38 µg/mL). The Papp B→A at 10 µM in data set [17] came to 85.3 ×10⁻⁶ cm/s. Also, the inhibition at 10 µM at CYP1A2, at CYP2B6 and at CYP2C9 was under 50% in each case. Moreover, the residual activity at 10 µM at CYP3A4 worked out at 49.5%.

By MIC is commonly meant the least concentration at which growth counts as inhibited. Broadly, the MIC90 is an inhibitory concentration at the 90% level, which refers to growth in some studies and to a panel of isolates in others. As a reminder, the IC50 is the concentration that inhibits the measured activity by half. One may read the inhibition as the percentage by which the read-out fell short of the control. The term solubility denotes the dissolved amount per volume that the medium holds. Low values mean a poorly soluble substance, high ones a readily soluble substance. As usually defined, the residual activity is the signal under treatment as a percentage of the control signal.

The record behind these values is ChEMBL document CHEMBL4765317, “Novel bacterial topoisomerase inhibitors derived from isomannide” (Eur J Med Chem, 2020).
